Legend:
Assay type in all cases: functional
Pseudomonas aeruginosa [1] = experiment: Minimum Potentiation Concentration of EPI required to achieve an 8-fold reduction in antibiotic MIC of AZT against MexAB-OprM pump system in Pseudomonas aeruginosa with 10% horse serum
Procedure, shortened: (§1)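 Broth microdilution in Mueller–Hinton broth, P. aeruginosa PAM1723, starting inoculum 10^6 CFU/mL, 18 h at 37 °C; run with and without 10% horse serum. Aztreonam MIC read by visual growth; MPC8 taken as lowest inhibitor concentration giving 8-fold reduction of aztreonam MIC.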

Pseudomonas aeruginosa [2] = experiment: Minimum Potentiation Concentration of EPI required to achieve an 8-fold reduction in antibiotic MIC of AZT against MexAB-OprM pump system in Pseudomonas aeruginosa without horse serum; procedure, shortened: as §1
[3] = Ratio of potentiation of aztreonam (AZT) with 10% horse serum to without serum
Procedure, shortened: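 Ratio of aztreonam MPC8 with 10% horse serum to MPC8 without serum, both from Mueller–Hinton broth microdilution against PAM1723 (10^6 CFU/mL, 18 h, 37 °C, visual growth read-out).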

Pseudomonas aeruginosa [4] = experiment: Minimum Potentiation Concentration of EPI required to achieve an 8-fold reduction in antibiotic MIC of levofloxacin against MexABOprMover-expressing strain of Pseudomonas aeruginosa
Procedure, shortened: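 P. aeruginosa PAM1723 in Mueller–Hinton broth, broth microdilution per NCCLS M7-A4, starting inoculum 10^6 CFU/mL, inhibitor titrated with levofloxacin; 18 h at 37 °C. Levofloxacin MIC read at 70% growth inhibition by OD 595 nm. Value is the inhibitor concentration giving an 8-fold drop in levofloxacin MIC, measured without serum.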

Row | SMILES | MPC8 (Pseudomonas aeruginosa [1]) [µg/mL] | MPC8 (Pseudomonas aeruginosa [2]) | Ratio [3] | MPC8 (Pseudomonas aeruginosa [4]) [µg/mL]
1 | CC(C)c1csc(/C=C/c2cccc(NC(=O)C(O)c3ccccc3C(=O)O)c2)n1 (configuration not stated) | 40 | 2.5 µg/mL | 16 | –
2 | CCC(C)(C(N)=O)c1csc(/C=C/c2cccc(NC(=O)Cc3ccccc3C(=O)O)c2)n1 (configuration not stated) | 40 | 20 µg/mL | 2 | 80
3 | COC(C(=O)Nc1cccc(/C=C/c2nc(C(C)C)cs2)c1)c1ccccc1C(=O)O (configuration not stated) | 160 | 20 µg/mL | 8 | 10
4 | CC(C)c1csc(CCc2ccnc(NC(=O)Cc3ccccc3C(=O)O)c2)n1 | 10 | 5 µg/mL | 2 | 2.5
5 | CC(C)c1csc(/C=C/c2cccc(NC(=O)[C@@H]3OC(C)(C)O[C@H]3C(=O)O)c2)n1 | 40 | 20 µg/mL | 2 | –
6 | CC(C)c1csc(COc2ccnc(NC(=O)Cc3ccccc3C(=O)O)c2)n1 | 5 | 2.5 µg/mL | 2 | –
7 | O=C(Cc1ccccc1C(=O)O)Nc1cccc(/C=C/c2nc(C(F)(F)C(F)(F)F)cs2)c1 | 80 | 2.5 µg/mL | 32 | –
8 | CC(C)(C)c1csc(/C=C/c2cccc(NC(=O)Cc3ccccc3C(=O)O)c2)n1 | 20 | <=0.63 ug ml-1 | > 32 | 0.63
9 | O=C(Cc1ccccc1C(=O)O)Nc1cccc(/C=C/c2nc(-c3ccccc3)cs2)c1 | 40 | 1.25 µg/mL | 32 | –
10 | CC(C)c1csc(/C=C/c2cccc(NC(=O)Cc3ccccc3C(=O)O)n2)n1 | 80 | 20 µg/mL | 4 | >80
11 | CC(C)c1csc(/C=C/c2ccnc(NC(=O)Cc3ccccc3C(=O)O)c2)n1 | 10 | >10 µg/mL | – | 0.31
12 | CC(C)(C)c1csc(/C=C/c2cccc(NC(=O)Cc3ncccc3C(=O)O)c2)n1 | 20 | 2.5 µg/mL | 8 | 1.25
13 | CC(C)c1csc(/C=C/c2cccc(NC(=O)[C@H]3OC(C)(C)O[C@@H]3C(=O)O)c2)n1 | 20 | 5 µg/mL | 4 | –
14 | CC(C)c1csc(/C=C/c2cncc(NC(=O)Cc3ccccc3C(=O)O)c2)n1 | 10 | 5 µg/mL | 2 | 2.5
15 | CC(C)c1csc(/C=C/c2cccc(NC(=O)Cc3ccccc3C(=O)O)c2)n1 | 10 | <=0.63 ug ml-1 | > 16 | –
